For 60 compounds, activation results are on record in PubChem BioAssay AID624467 (The Scripps Research Institute Molecular Screening Center, 2012).

Among all 360,000 compounds or so, about 3,600 (1%) were called active. The sample as a whole holds a higher share of actives than the screen did. Values without a mark were called inactive.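 How the source made its calls: active means activation above the mean activation of all test compounds in the run plus 3 SD (cut at about 38% in these data); inactive means the rest.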

Trace amine-associated receptor 1 (Homo sapiens), sequence (Q96RJ0 whole entry, looked up): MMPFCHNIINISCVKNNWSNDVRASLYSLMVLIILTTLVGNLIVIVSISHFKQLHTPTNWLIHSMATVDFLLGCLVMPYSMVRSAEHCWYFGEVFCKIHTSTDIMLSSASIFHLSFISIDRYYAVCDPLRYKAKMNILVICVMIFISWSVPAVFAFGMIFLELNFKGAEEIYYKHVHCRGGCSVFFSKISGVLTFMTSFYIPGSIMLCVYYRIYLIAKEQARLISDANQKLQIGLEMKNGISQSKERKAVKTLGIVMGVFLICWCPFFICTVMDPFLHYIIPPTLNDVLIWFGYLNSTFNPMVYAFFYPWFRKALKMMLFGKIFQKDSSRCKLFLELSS

This test addresses Trace amine-associated receptor 1 (Homo sapiens) (UniProt Q96RJ0). Briefly: human TAAR1 agonists, primary screen, Fluo-8 calcium fluorescence, CHO RD-HGA16 cells (AID 624467). The note with it: CHO RD-HGA16 TAAR1, Fluo-8 calcium fluorescence; at 3 µM; hits give high values. In short, it runs like this:
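Signal – calcium-sensitive Fluo-8 signal, excitation 470-495, emission 515-575 nm · System – RD-HGA16 (CHO) cells co-expressing Gα16 and hTAAR1 · Incubation – 17-24 h seeding, 75 min 37 °C dye, 30 min RT · Compound dosing – 3 µM single concentration · Repeats – no replicates (n 1)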
In the case of `CC(Cc1ccccc1)NC=O` (stereo not given), the activation is 68.4% (active).

Turning to `COc1cccc(OC)c1C(=O)NC(=S)N1C[C@H]2C[C@H](C1)c1cccc(=O)n1C2`, the activation is 4.06%. With `O=c1[nH]c2ccccc2n1C1CCN(C(c2ccnc3ccccc23)c2nnnn2Cc2ccccc2)CC1` (stereo not given) the figure was 40.5% (active); with `CCOP(=O)(OCC)C(NC(=O)NC)C(N)=O` (stereo not given), 1.74%; with `COc1ccc(-n2nnnc2C(c2cccc3ccccc23)N2CCC(n3c(=O)[nH]c4ccccc43)CC2)cc1` (stereo not given), 3.04%.

Turning to `CC12CN3CC(C)(CN(C1)C3c1cccs1)C2` (stereo not given), the activation is 8.25%.

Turning to `CCCCC(=O)N/N=C/c1c(O)n(CCC2=CCCCC2)c(=O)[nH]c1=O`, the activation is 3.56%. Take `COc1ccc2c(c1)[C@@]13CCCCC1[C@@H](C2)NCC3` (stereo not given in full): the activation is 4.44%. With `CC(Cc1ccccc1)NCCC(c1ccccc1)c1ccccc1` (stereo not given) the figure was 44.2% (active); with `O=c1c2ccccc2nc(/C=C/c2ccco2)n1-c1ccccc1O`, 0.46%.

Take `c1cc2c(cc1CCNC1CCCCCC1)OCO2`: the activation is 4.36%. The value for `COc1ccc(-c2nn(CCC#N)cc2C(=O)O)cc1` was 0.78%; that for `COc1cc(OC)cc(C(=O)NCCN2CCC3(CC2)C(=O)NCN3c2ccccc2)c1` was 0.43%. The value for `Clc1ccc([C@@H]2CC3CCC2N3)cn1` (stereo not given in full) was 0.89%; that for `Cn1c(O)c(C=NCCCC(=O)O)c(=O)n(C)c1=O` was 1.16%. With `COc1ccc(Br)cc1CNCCc1cccc(Cl)c1` the figure was 49.1% (active); with `c1ccc(C(CN2CCCCC2)c2ccccc2)cc1`, 5.89%.

For the compound `CCC(=O)OC(Cc1ccccc1)(c1ccccc1)C(C)CN(C)C` (stereo not given), the activation is 1.23%. The value for `CC(CC(C#N)(c1ccccc1)c1ccccc1)N1CCCCC1` (stereo not given) was 1.72%; that for `Clc1ccc2nc3c(c(-c4ccccc4)c2c1)CNCC3` was 55% (active); that for `O=C1CC(=O)N(Cc2ccccc2)C(=O)N1CCCCCCN1C(=O)CC(=O)N(Cc2ccccc2)C1=O` was 1.5%.

Regarding `COc1ccc(CNCCc2c[nH]c3ccccc23)cc1OC`, the activation is 1.21%. For the compound `Brc1ccc2c(c1)CNCc1cnnn1-2`, the activation was 2.44%. For the compound `COc1cc(C(=O)N2Cc3ccc(Br)cc3-n3nncc3C2)cc(OC)c1OC`, the activation was 1.8%.

Consider `OC(CNC1CCCCC1)c1ccccc1` (stereo not given), for which the activation was 0.51%. With `CCN1CC2C3CCC(C)(O3)C2C1` (stereo not given) the figure was 1.68%; with `Cc1ccc2c(c1)=C/C(=C\c1c(O)[nH]c(=O)[nH]c1=O)C(=O)N=2`, 0.28%; with `c1ccc2sc(N3CCNCC3)nc2c1`, 10.3%. The value for `O=C1NC(=O)N(Cc2ccco2)C(=O)/C1=C\c1ccc(-c2ccc(F)cc2)o1` was 51.8% (active). The value for `CCC(C)NC1(c2ccccc2)CCCCC1` (stereo not given) was 3.45%; that for `CCN(CC)C(=O)[C@@H]1C=C2c3cccc4[nH]c(Br)c(c34)C[C@H]2N(C)C1` was 0.25%; that for `c1ccc(CCNC2CCCCCC2)cc1` was 87.1% (active). On to `C[N+]12CN3CN(CN(C3)C1)C2`, for which the activation was 4.95%. Regarding `CNC(=S)N/N=C1\C2CN3CCN(C2)CC1(c1ccccc1)C3`, the activation was 2.42%. For the compound `CC(=O)c1c(O)n(C2CCCCCC2)c(=O)[nH]c1=O`, the activation was 2.62%. For the compound `CS(=O)(=O)N1CCC2CCNC2C1` (stereo not given), the activation is 2.13%. As for `COC(=O)COc1cc(C)cc2oc(=O)c3c(c12)CCCC3`, the activation is 15.7%. For `CC(C)CN1Cc2cc(N3CCCCC3)ccc2-n2nncc2C1`, the activation was -1.61%. `CCC(=NCCc1ccccc1)c1c(O)n(C2CCCCC2)c(=O)[nH]c1=O`: the activation is 82.8% (active). The value for `CCOc1cccc(=NC2CCCCC2)c2c(C)[nH]c(C)c12` was 2.88%; that for `S=C(NCCc1ccccc1)N1Cc2cc(N3CCOCC3)ccc2-n2nncc2C1` was 25.3%; that for `CC(=NCc1ccc2c(c1)OCO2)c1c(O)[nH]c(=O)[nH]c1=O` was 4.1%. `CCCCC(=O)N/N=C/c1c(O)n(CC)c(=S)n(CC)c1=O`: the activation is 115% (active). With `CCOC(=O)C1SC2(C(F)(F)C(F)F)CC1(O)c1c(c(OC)c3occc3c1OC)O2` (stereo not given) the figure was 2.66%; with `O=S(=O)(c1ccccc1)N1CCC2CCNC2C1` (stereo not given), 2.18%. With `COc1ccc(NC(=O)N2CCC3(CC2)OCCO3)c(OC)c1` the figure was 4.78%. Take `NCC(O)c1ccc(O)cc1` (stereo not given): the activation was 80.5% (active). The value for `O=c1[nH]c(=O)n(CCc2ccccc2)c(O)c1/C=N/N1CCOCC1` was 7.45%; that for `COc1ccc(CNCCc2ccc3c(c2)OCO3)c(OC)c1OC` was 2.45%; that for `CC(=O)Nc1ccc(C(=O)C(Cc2ccccc2)N(C)C)cc1` (stereo not given) was 5.99%. For the compound `C[C@]12CCC3C(CC[C@H]4[C@H](O)[C@H](O)CC[C@]34C)C1CCC2=O` (stereo not given in full), the activation is 4.54%. With `CCCCCCN=C(CC)c1c(O)n(CCCC)c(=O)[nH]c1=O` the figure was 18.9%. For the compound `Cc1cccc(N2C(=O)NC(=O)/C(=C\c3cnn(-c4ccccc4)c3)C2=O)c1`, the activation was 44.9% (active). `Cc1cc(N2CCNC[C@@H]2C)ccc1N1CC[C@H](O)C1`: the activation is 0.68%. The value for `CC(=NC1CCN(Cc2ccccc2)CC1)c1c(O)n(C)c(=O)n(C)c1=O` was -0.62%; that for `CCN(CC)C(=O)c1ccc(NC(=O)c2cc(-n3cnnc3)ccc2Cl)cc1` was 8.2%. With `Cc1ccc(CN2CCCC(C(=O)c3ccc4c(c3)OCO4)C2)cc1C` (stereo not given) the figure was 5.3%.

Turning to `O=C(N/N=C/c1c(O)n(C2CC2)c(=S)[nH]c1=O)c1ccccc1Cl`, the activation is -1.25%. With `O=C(CN1CCCC1=O)NCCc1ccccc1` the figure was 38.6% (active). As to `O=c1[nH]c2ccccc2n1C1CCN(C(c2ccccc2)c2nnnn2Cc2ccccc2)CC1` (stereo not given), the activation is 10.1%.
